From PMC4233149 (Clinical cancer research : an official journal of the …, 2014)
“And” between values parts separate entries of the source, which are not always exact repeats. Identical values can stand only once. Like-named read-outs stand apart in the source and are kept apart here.

How the values were obtained:
[1] = Plasma pharmacokinetics, QOD schedule; format: in vivo, human; settings: 60mg QOD
pSer473 AKT [2] = assay: PD biomarker in platelet-rich plasma; format: in vivo, human; settings: PRP
Solubility = format: physicochemical; settings: across physiological pH ranges
[3] = Plasma pharmacokinetics, QW schedule; format: in vivo, human
Summary of the method: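 Plasma was sampled after the first and last weekly oral dose of cycle 1 (90–300mg). Concentrations were analysed non-compartmentally for AUC0-168h, Cmax, C48h […], Tmax and apparent terminal t1/2. Last-day/day-1 ratios were derived for AUC, Cmax and C48h.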

pThr246 PRAS40 = assay: PD biomarker in platelet-rich plasma; format: in vivo, human; settings: 60mg QOD, PRP
Summary of the method: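 Platelet-rich plasma was collected at baseline and at 3, 6, 24 and 48h on oral 60mg QOD dosing. pThr246 PRAS40 was measured by MSD electrochemiluminescence assay validated to Good Clinical Practice standards. Values were expressed as percent of individual baseline, averaged per timepoint, and compared with baseline by paired t-test.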

pSer473 AKT [4] = settings: cited from earlier work
pSer473 AKT [5] = assay: PD biomarker in paired tumor biopsies; format: in vivo, human
Summary of the method: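 Paired tumor biopsies were taken before and on treatment (oral QW or 60mg QOD). pSer473 AKT was quantified by MSD electrochemiluminescence assay validated to Good Clinical Practice standards. Levels were expressed as percent of each patient's baseline.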

advanced solid tumors = assay: Multiparametric functional MRI; format: in vivo, human; settings: 60mg QOD, one patient with ADC response
Summary of the method: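 Oral dosing at 60mg QOD to fasted patients in 28-day cycles. Imaging on a 1.5T MR system used DCE-MRI, DWI, 1H-MRS and ISW-MRI. Median Ktrans, ADC, tCho/water ratio and R2* were analysed. Four scans per patient: two pre-treatment (reproducibility cohort), then cycle 1 day 7±1 and day 21±4.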

[6] = read-out: mean Cmax of the no-observed-adverse-effect-level (NOAEL) dose; dogs, preclinical toxicology studies; cited from earlier work
[7] = Phase I safety and tolerability, alternate day; format: in vivo, human; settings: 60mg QOD
Summary of the method: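 Patients took 60mg tablets fasted, QOD in 28-day cycles, in expansion cohorts (CRPC, ovarian, MRI). Safety was checked at baseline, cycle 1 days 1, 2, 7, 15, 21, 27 and 28, weekly in cycle 2, then monthly. Glucose was monitored. Serum C-peptide and whole-blood HbA1c were measured at baseline and monthly. AEs were graded by CTCAE v3.0.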

NC1(c2ccc(-c3nc4ccn5c(=O)[nH]nc5c4cc3-c3ccccc3)cc2)CCC1 [MK-2206]
accumulation ratio AUClast day:AUCfirst day [1]: 3.3
overall mean decrease of pSer473 AKT levels (pSer473 AKT [2]; 60mg QOD): 55.3%
time of maximum inhibition of pSer473 AKT post-MK-2206 (pSer473 AKT [2]; 60mg QOD): 6 h
mean pSer473 AKT signal, % of baseline levels (pSer473 AKT [2]; 60mg QOD, 3h, 29 patients): 36.3%
mean pSer473 AKT signal, % of baseline levels (pSer473 AKT [2]; 60mg QOD, 6h, 29 patients): 27.9%
mean pSer473 AKT signal, % of baseline levels (pSer473 AKT [2]; 60mg QOD, 24h, 29 patients): 44.0%
mean pSer473 AKT signal, % of baseline levels (pSer473 AKT [2]; 60mg QOD, 48h, 29 patients): 70.6%
mean pSer473 AKT levels, % of baseline levels (pSer473 AKT [2]; 60mg QOD, 48h, one outlier removed (28 patients), p=0.0004): 60.1%
time of maximal suppression of pSer473 AKT and its substrate pSer9 GSK3β (pSer473 AKT [2]; 150mg QW, breast cancer patient): 24 h
mean pSer473 AKT signal, % of baseline levels (pSer473 AKT [2]; 200mg QW, 24h, n=11): 19.8%
mean pSer473 AKT signal, % of baseline levels (pSer473 AKT [2]; 200mg QW, 48h, n=11): 30.6%
mean pSer473 AKT signal, % of baseline levels (pSer473 AKT [2]; 200mg QW, 96h, n=11): 51.7%
mean pSer473 AKT signal, % of baseline levels (pSer473 AKT [2]; 200mg QW, 168h, n=11): 97.4%
duration of initial suppression of pSer473 AKT phosphorylation signal (pSer473 AKT [2]; QW MTD): at least 96 h
solubility (Solubility): relatively low solubility
C48h Last Day / Day1 Ratio (geometric mean) ([3]; 90mg QW): 1.61
Tmax, median (min - max) ([3]; 90mg QW, Day 1): 6.0 (4.0-10.0) h
Tmax, median (min - max) ([3]; 90mg QW, Last Day of cycle 1): 4.0 (4.0-4.0) h
dose proportionality of AUC and Cmax ([3]; 90mg to 300mg QW): increased in a dose-proportional manner
decline of plasma concentrations ([3]; 90mg, 135mg, 200mg, 250mg and 300mg QW): declined in a mono-exponential manner
auto-induction of metabolizing enzymes ([3]; 90mg-300mg QW, cycle 1): no auto-induction of MK-2206 metabolizing enzymes
AUC0-168h Last Day / Day1 Ratio (geometric mean) ([3]; 135mg QW): 1.91
C48h Last Day / Day1 Ratio (geometric mean) ([3]; 135mg QW): 1.86
Cmax Last Day / Day1 Ratio (geometric mean) ([3]; 135mg QW): 1.95
Tmax, median (min - max) ([3]; 135mg QW, Day 1): 4.0 (4.0-10.0) h
Tmax ([3]; 150mg QW, Last Day of cycle 1, N=1): 4.0 h
AUC0-168h Last Day / Day1 Ratio (geometric mean) ([3]; 200mg QW): 1.54
C48h Last Day / Day1 Ratio (geometric mean) ([3]; 200mg QW): 1.49
Cmax Last Day / Day1 Ratio (geometric mean) ([3]; 200mg QW): 1.33
Tmax, median (min - max) ([3]; 200mg QW, Day 1): 6.0 (4.0-10.0) h
Tmax, median (min - max) ([3]; 200mg QW, Last Day of cycle 1): 6.0 (4.0-24.0) h
Tmax, median (min - max) ([3]; 250mg QW, Day 1): 6.0 (4.0-6.0) h
Tmax ([3]; 250mg QW, Last Day of cycle 1, N=1): 4.0 h
Tmax, median (min - max) ([3]; 300mg QW, Day 1): 4.0 (4.0-6.0) h
percent coefficient of variations (CVs) of AUC and Cmax ([3]; QW schedule, inter-patient variability): 12% to 71
Cmax at 200mg QW compared with 60mg QOD ([3]; higher at 200mg QW): about 2 fold
half-life ([3]; human, plasma, oral, 90 mg): 71.6 ± 12.2 h
concentration at 48 h ([3]; human, plasma, oral, 90 mg, C48h Mean ± SD, 90mg QW, Day 1, plasma): 50.9 ± 38.2 nM
concentration at 48 h ([3]; human, plasma, oral, 90 mg, C48h Mean ± SD, 90mg QW, Last Day of cycle 1, plasma): 79.3 ± 33.7 nM
concentration at 48 h ([3]; human, plasma, oral, 90 mg, mean C48h, 90mg QW, multiple dose): 79.3 nM
Tmax ([3]; human, plasma, oral, 135 mg): 5 h
half-life ([3]; human, plasma, oral, 135 mg): 88.9 ± 26.9 h
concentration at 48 h ([3]; human, plasma, oral, 135 mg, C48h Mean ± SD, 135mg QW, Day 1, plasma): 90.3 ± 25.1 nM
concentration at 48 h ([3]; human, plasma, oral, 135 mg, mean C48h, 135mg QW, multiple dose): 158 nM
Tmax ([3]; human, plasma, oral, 150 mg): 4 to 10 h
half-life ([3]; human, plasma, oral, 150 mg): 64.4 h
AUC(0-t) ([3]; human, plasma, oral, 150 mg, AUC0-168h Mean, 150mg QW, Day 1, plasma, N=2): 20.7 µM·h
concentration at 48 h ([3]; human, plasma, oral, 150 mg, C48h, 150mg QW, Last Day of cycle 1, plasma, N=1): 185 nM
concentration at 48 h ([3]; human, plasma, oral, 150 mg, C48h Mean, 150mg QW, Day 1, plasma, N=2): 155 nM
Cmax ([3]; human, plasma, oral, 150 mg, Cmax Mean, 150mg QW, Day 1, plasma, N=2): 337 nM
Cmax ([3]; human, plasma, oral, 150 mg, Cmax, 150mg QW, Last Day of cycle 1, plasma, N=1): 346 nM
concentration at 48 h ([3]; human, plasma, oral, 200 mg, C48h Mean ± SD, 200mg QW, Day 1, plasma): 121 ± 47.4 nM
concentration at 48 h ([3]; human, plasma, oral, 200 mg, mean C48h, 200mg QW, multiple dose): 187 nM
half-life ([3]; human, plasma, oral, 250 mg): 53.7 h
concentration at 48 h ([3]; human, plasma, oral, 250 mg, C48h, 250mg QW, Last Day of cycle 1, plasma, N=1): 74.8 nM
concentration at 48 h ([3]; human, plasma, oral, 250 mg, C48h Mean ± SD, 250mg QW, Day 1, plasma): 103 ± 19.6 nM
Cmax ([3]; human, plasma, oral, 250 mg, Cmax, 250mg QW, Last Day of cycle 1, plasma, N=1): 169 nM
concentration at 48 h ([3]; human, plasma, oral, 300 mg, C48h Mean, 300mg QW, Day 1, plasma): 253 nM
Cmax ([3]; human, plasma, oral, 300 mg, mean Cmax after the first dose, 300mg QW cohort): 466 nM
Cmax ([3]; human, plasma, oral, mean Cmax levels after multiple QW dose administration, 90mg to 250mg QW): 153 to 245 nM
time of maximum suppression of pThr246 PRAS40 post-MK-2206 (pThr246 PRAS40): 6 h
mean pThr246 PRAS40 levels, % of baseline levels (pThr246 PRAS40; 3h): 79.8%
mean pThr246 PRAS40 levels, % of baseline levels (pThr246 PRAS40; 6h): 79.7%
mean pThr246 PRAS40 levels, % of baseline levels (pThr246 PRAS40; 24h): 86.9%
mean pThr246 PRAS40 levels, % of baseline levels (pThr246 PRAS40; 48h): 91.4%
mean pThr246 PRAS40 levels, % of baseline levels (pThr246 PRAS40; 48h, one outlier removed (28 patients), p=0.0019): 81.9%
concentration required for 70% inhibition of pSer473 AKT in whole blood (pSer473 AKT [4]; level identified in preclinical models as associated with antitumor activity): 57 nmol/L
prespecified PK target for 70% inhibition of pAKT (pSer473 AKT [4]; plasma concentration target): 56.8 nM
pSer473 AKT levels, % of baseline levels (range) (pSer473 AKT [5]; 60mg QOD, 3 patients): 45.3-56.2%
mean pSer473 AKT levels, % of baseline levels (pSer473 AKT [5]; 60mg QOD, 3 patients, p=0.004): 50.1%
pSer473 AKT signal, % of baseline levels (range) (pSer473 AKT [5]; 200mg QW, 5 patients): 37.5-60.3%
pSer473 AKT signal, % of baseline levels (pSer473 AKT [5]; 200mg QW, 5 patients, p=0.0003): 50.0%
reduction in K^trans (advanced solid tumors): 20%
Cmax [6]: 365 nM
C-peptide level increase during first cycle (range) [7]: 2.7% to 495.5
time for DLTs to resolve to baseline levels after drug interruption [7]: 1-2 weeks
end of cycle 1 HbA1c values ([7]; 2 patients with baseline levels ≤6.5%): 7.3% and 8.3%
patients with increased C-peptide levels during first cycle ([7]; 23/27): 85.2%
patients with HbA1c levels of ≤6.5% at baseline and end of cycle 1 ([7]; 25/29): 86.2%
elevated blood glucose levels, patients ([7]; 27/38): 71.1%
tolerability ([7]; 38 patients): generally well tolerated
G3 hyperglycemia, patients ([7]; following first cycle, 1/38): 2.6%
G1-2 hyperglycemia, patients ([7]; following first cycle, 3/38): 7.9%
